pIC50, pKd: −log10 of the molar value. Calls of active or inactive are those of the source. The rule behind the calls is not given here.

Assay [1] deals with T1, RNA N(6)-adenosine-methyltransferase METTL16 (Homo sapiens) (UniProt Q86W50).
T1 sequence (whole entry): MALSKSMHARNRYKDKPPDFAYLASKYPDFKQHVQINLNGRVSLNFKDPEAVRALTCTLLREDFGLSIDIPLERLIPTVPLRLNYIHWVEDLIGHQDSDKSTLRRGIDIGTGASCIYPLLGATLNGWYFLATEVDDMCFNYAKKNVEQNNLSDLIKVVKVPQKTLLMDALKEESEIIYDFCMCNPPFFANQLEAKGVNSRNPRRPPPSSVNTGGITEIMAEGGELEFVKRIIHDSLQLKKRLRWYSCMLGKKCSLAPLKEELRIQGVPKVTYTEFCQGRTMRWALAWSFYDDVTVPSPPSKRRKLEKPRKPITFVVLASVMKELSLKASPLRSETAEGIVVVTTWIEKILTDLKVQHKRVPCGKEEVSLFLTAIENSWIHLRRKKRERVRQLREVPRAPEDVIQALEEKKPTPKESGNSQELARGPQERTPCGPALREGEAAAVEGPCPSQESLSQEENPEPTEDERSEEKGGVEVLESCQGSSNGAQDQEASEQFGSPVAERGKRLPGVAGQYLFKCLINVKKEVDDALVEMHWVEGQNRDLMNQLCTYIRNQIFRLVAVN
Briefly: Inhibition of human METTL16 using 5'-GGUUGGCGUAGGCUACAGAGAAGCCAACC-3' as substrate and SAM as cosubstrate at 10 uM incubated for 15 mins. The essentials:
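Under CamA buffer conditions (30 μM SAM) the assay ran 15 min with ssRNA hairpin substrate and 10 μM inhibitor. A separate condition used 0.4 μM enzyme, 5 μM RNA, 160 μM SAM in 20 mM Tris–HCl pH 8.0, 400 mM NaCl, 1 mM DTT, 0.25% DMSO for 30 min.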

The target of assay [2] is T2, Histone-lysine N-methyltransferase EHMT2 (Homo sapiens) (UniProt Q96KQ7).
T2 sequence (whole entry): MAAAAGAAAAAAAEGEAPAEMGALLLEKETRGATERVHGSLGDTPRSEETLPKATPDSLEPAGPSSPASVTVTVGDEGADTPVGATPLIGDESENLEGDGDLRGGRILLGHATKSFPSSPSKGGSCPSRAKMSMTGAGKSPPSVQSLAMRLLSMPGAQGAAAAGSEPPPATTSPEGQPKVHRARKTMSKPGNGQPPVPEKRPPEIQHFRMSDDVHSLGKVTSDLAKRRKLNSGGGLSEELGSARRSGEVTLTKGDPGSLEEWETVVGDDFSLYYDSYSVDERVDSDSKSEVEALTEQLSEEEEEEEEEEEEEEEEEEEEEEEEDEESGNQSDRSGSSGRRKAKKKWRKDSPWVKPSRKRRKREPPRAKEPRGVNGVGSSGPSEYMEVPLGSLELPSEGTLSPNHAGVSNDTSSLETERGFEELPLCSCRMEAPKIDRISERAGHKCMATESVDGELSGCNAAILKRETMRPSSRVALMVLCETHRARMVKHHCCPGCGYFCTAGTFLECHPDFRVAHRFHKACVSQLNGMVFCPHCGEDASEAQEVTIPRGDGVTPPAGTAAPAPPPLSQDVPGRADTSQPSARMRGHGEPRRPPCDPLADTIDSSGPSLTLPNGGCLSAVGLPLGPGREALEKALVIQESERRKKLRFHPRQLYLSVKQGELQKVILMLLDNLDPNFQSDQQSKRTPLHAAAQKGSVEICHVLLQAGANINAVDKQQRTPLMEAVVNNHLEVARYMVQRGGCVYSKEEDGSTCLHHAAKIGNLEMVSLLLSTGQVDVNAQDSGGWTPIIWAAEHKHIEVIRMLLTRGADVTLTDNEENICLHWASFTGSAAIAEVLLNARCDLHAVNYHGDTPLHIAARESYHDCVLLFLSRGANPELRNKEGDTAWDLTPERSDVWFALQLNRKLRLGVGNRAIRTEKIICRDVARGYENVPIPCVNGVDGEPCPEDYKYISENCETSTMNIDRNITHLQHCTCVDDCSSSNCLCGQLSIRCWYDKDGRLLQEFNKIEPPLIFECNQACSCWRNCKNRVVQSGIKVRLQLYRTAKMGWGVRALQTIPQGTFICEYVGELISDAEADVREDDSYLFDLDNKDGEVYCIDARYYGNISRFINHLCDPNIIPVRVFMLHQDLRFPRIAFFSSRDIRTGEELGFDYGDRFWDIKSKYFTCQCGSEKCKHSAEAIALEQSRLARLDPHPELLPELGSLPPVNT
Description: Inhibition of human G9a (913 to 1193 residues) expressed in Escherichia coli BL21 (DE3)-gold cells using histone H3 (1 to 21 residues) as substrate and 3H-SAM as cosubstrate at 10 uM pretreated with compound for 20 mins in presence of histone H3 (1 to 21 residues) followed by cosubstrate addition and measured after 1 hr. The note with it: time 80.0 min. The essentials:
(§1)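 Enzymes (DOT1L 1 nM; EZH2, G9a, PRMT1 5 nM) mixed with substrate (0.05 mg/mL oligonucleosomes for DOT1L; 0.05 mg/mL core histone for EZH2; 5 μM H3 1–21 peptide for G9a; 5 μM H4 for PRMT1). Compound (10 μM) added for 20 min at room temperature, then 1 μM ³H-SAM for 1 h at 30 °C; filter-paper read-out. Triplicates, mean ± SD.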

In assay [3] the target is Histone-lysine N-methyltransferase, H3 lysine-79 specific (Homo sapiens) (UniProt Q8TEK3). Description: Inhibition of human DOT1L using oligonucleosome as substrate and 3H-SAM as cosubstrate at 10 uM pretreated with compound for 20 mins in presence of oligonucleosome followed by cosubstrate addition and measured after 1 hr. The note with it: time 80.0 min. The essentials:
as §1

The nature of assay [4]: Binding affinity to Clostridioides difficile-specific DNA adenine methyltransferase by MicroCal PEAQ-ITC instrument analysis.
A short description of assay [5]: Inhibition of Clostridioides difficile-specific DNA adenine methyltransferase mediated methylation using 5'-CGA TTC AAA AAG TCC CAA G-3' and 3'-GCT AAG TTT TTC AGG GTT C-5' as substrate and SAM as cosubstrate preincubated for 5 mins followed by substrate and cosubstrate addition and measured after 3 mins by MTase glo assay.

Histone-lysine N-methyltransferase, H3 lysine-79 specific (Homo sapiens), sequence (Q8TEK3 whole entry, looked up): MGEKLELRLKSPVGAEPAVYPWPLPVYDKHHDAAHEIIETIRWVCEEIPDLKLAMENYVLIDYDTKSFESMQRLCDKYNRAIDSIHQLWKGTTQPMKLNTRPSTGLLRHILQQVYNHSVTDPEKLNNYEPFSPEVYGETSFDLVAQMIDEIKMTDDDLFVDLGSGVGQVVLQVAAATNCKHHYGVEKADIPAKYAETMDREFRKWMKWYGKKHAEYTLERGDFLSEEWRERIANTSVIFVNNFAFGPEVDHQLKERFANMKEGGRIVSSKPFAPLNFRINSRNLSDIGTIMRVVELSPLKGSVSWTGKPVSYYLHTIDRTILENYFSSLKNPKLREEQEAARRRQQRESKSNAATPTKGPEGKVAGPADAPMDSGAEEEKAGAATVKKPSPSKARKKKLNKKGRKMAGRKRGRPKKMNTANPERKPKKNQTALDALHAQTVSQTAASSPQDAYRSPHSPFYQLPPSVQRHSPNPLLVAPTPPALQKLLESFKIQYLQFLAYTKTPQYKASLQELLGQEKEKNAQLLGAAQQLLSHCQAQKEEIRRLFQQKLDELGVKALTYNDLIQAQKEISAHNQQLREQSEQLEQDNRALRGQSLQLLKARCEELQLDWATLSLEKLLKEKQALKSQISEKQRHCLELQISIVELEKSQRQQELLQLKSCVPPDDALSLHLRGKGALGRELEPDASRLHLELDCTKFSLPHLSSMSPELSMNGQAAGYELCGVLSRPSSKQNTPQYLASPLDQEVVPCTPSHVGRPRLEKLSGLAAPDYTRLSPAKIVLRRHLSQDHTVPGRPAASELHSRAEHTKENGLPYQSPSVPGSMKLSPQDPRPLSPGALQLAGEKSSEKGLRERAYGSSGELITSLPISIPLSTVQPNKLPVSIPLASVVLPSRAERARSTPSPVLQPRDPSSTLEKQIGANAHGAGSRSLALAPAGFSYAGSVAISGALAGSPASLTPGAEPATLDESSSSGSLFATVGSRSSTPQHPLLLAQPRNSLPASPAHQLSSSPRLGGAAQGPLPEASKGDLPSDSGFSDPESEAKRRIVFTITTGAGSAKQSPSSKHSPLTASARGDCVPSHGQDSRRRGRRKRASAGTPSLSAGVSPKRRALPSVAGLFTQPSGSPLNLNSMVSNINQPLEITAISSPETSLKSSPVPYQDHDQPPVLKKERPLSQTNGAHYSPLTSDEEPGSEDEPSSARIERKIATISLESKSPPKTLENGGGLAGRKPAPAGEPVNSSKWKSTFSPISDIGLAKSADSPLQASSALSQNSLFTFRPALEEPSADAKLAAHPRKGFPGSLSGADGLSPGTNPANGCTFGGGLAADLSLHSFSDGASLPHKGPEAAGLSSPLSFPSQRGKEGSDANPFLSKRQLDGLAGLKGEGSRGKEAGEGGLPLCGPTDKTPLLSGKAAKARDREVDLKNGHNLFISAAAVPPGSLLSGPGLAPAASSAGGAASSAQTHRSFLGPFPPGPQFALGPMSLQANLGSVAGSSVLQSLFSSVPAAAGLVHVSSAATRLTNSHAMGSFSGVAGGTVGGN

One may read the pKd as −log10 of the Kd, conventionally taken in molar units. Read a high pKd as a low Kd. What is called pIC50 is −log10 of the IC50, conventionally taken in molar units. The low end stands for a high IC50, the high end for a low IC50. For `CC(C)(C)OC(=O)N1CCC(CCCNc2ncnc3c2ncn3[C@@H]2O[C@H](CO)[C@@H](O)[C@H]2O)CC1`, the inhibition result in assay [1], in assay [2] and in assay [3] was “inactive” throughout. In assay [4], the negative logarithm of the Kd (pKd) was 6.85. Further, the negative-log IC50 (pIC50) in assay [5] was 6.41.
`CC(C)(C)OC(=O)N1CCC(CCNc2ncnc3c2ncn3[C@@H]2O[C@H](CO)[C@@H](O)[C@H]2O)CC1`: the inhibition result in assay [1], in assay [2] and in assay [3] was “inactive” throughout. Moreover, the pKd in assay [4] is 6.85. For the same compound, the negative logarithm of the IC50 (pIC50) in assay [5] was 6.15.
For `OC[C@H]1O[C@@H](n2cnc3c(NCCCc4ccc(O)cc4)ncnc32)[C@H](O)[C@@H]1O`, the inhibition entry in assay [1], in assay [2] and in assay [3] was “inactive” in each case. In addition, the pKd in assay [4] is 6.64. In assay [5], the pIC50 was 6.29.

The record behind these values is ChEMBL document CHEMBL5316295, “Systematic Design of Adenosine Analogs as Inhibitors of a Clostridioides difficile-Specific DNA Adenine Methyltransferase Required for Normal Sporulation and Persistence” (J Med Chem, 2023).
